Compound activity from PubChem BioAssay.
T cruzi inh – blocks replication of Trypanosoma cruzi | T. cruzi beta-gal in NIH3T3, luminescence, 90 h | AID 1885 | 300,000 tested, 1.4% active | inhibition, % (no concentration beside the values);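 active = mean inhibition across valid replicates above about 55%, limit read from the data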;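 note: signal also drops with host cell toxicity which is not excluded here; higher percent means less beta-gal luminescence so fewer parasites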
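Assay system: NIH/3T3 fibroblasts plus reporter T. cruzi. Amount: NIH/3T3 cells, 5,000 per well. Buffer or medium: DMEM, 2% fetal bovine serum. Doses: compound pinned at 50 nL/well, DMSO. Schedule: ≥90 h infection period, 3 h prior cell attachment. Signal: luminescent β-galactosidase signal after 60 min lysis. Read-out: parasite load inhibition, %.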
Beta cell apopt – beta cell apoptosis inhibition | INS-1E cytokine-induced death, ATP luminescence, 48 h; percent of positive-control rescue, neutral wells zero | protection from apoptosis, % (concentration not given with the values) | 300,000 tested, 0.8% active;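 active = Every replicate reaches about 75%, or at least half do and their mean reaches it too, limit read from the data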;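 note: higher means more ATP so stronger rescue from cytokine killing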
CSC inhib – cancer stem cell inhibition; cancer stem cell-like cells viability, luminescence; inhibition, % at 7.5 µM; 300,000 tested, 1.1% active; AID 2717; in the data active = inhibition above about 75%; tested in HMLE shEcad cells
SKKanGAS inh – inhibitors of SKKanGAS S. pyogenes growth in kanamycin (SK-promoter or general growth effect). BacTiter-Glo, 6 h. inhibition, % at 7.5 µM. 300,000 tested, 1.3% active. AID 1662;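 active = mean replicate score, as percent of positive control median, at least 50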;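 note: strain carries kanamycin resistance gene driven by streptokinase promoter and grows in 40 µg/ml kanamycin; loss of luminescence reflects streptokinase promoter inhibition or plain growth inhibition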
PfHsp90 yeast 2 – reduces growth (ATP signal) of yeast expressing P. falciparum Hsp90. S. cerevisiae expressing PfHsp90, BacTiter-Glo ATP, 48 h; yeast lacking PDR1 and PDR3 efflux regulators. inhibition, % at 9.4 µM. 310,000 tested, 0.32% active;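 active = every replicate shows inhibition above about 80%, whatever the replicate mean, limit read from the data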
HIF act – HIF pathway transcriptional activation. U2OS HRE-luciferase reporter, luminescence; normalized: DMSO 0%, desferrioxamine 100%. activation, % at 7.5 µM (by protocol). 300,000 tested, 0.32% active;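 active = mean activation of at least 10% of the iron chelator positive control signal, with at least half of replicates also reaching 10%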
A number is an active result. Compounds with a hit are over-represented: about 3.6% of the library has one in this group of screens.

CCOC(=O)C1CCN(C(=O)C(C)Sc2nnc3ccccn23)CC1 (stereo not drawn) was read as Beta cell apopt inactive, CSC inhib inactive and PfHsp90 yeast 2 inactive.
Screening COc1ccc(O)c(/C=N/Nc2nc(C)cc(-c3ccccc3)n2)c1 returned T cruzi inh inactive, Beta cell apopt inactive, CSC inhib inactive, SKKanGAS inh inactive, PfHsp90 yeast 2 inactive and HIF act inactive.
For Oc1ccc(N=Nc2nc(-c3ccccc3)c(-c3ccccc3)[nH]2)cc1 the results were T cruzi inh inactive, Beta cell apopt inactive, CSC inhib 189, SKKanGAS inh inactive, PfHsp90 yeast 2 100 and HIF act inactive.
Screening Cn1cncc1C#Cc1ccc2c(=O)c3ccccc3oc2c1 returned Beta cell apopt inactive, CSC inhib inactive and PfHsp90 yeast 2 inactive.
c1ccc(-c2csc(Nc3cccnc3)n2)cc1 was read as T cruzi inh inactive, Beta cell apopt inactive, CSC inhib inactive, SKKanGAS inh inactive, PfHsp90 yeast 2 inactive and HIF act inactive.
COc1ccc2cc(C(C)C(=O)N3CCC(C(N)=O)CC3)ccc2c1 (stereo not drawn) was read as T cruzi inh inactive, Beta cell apopt inactive, CSC inhib inactive, SKKanGAS inh inactive, PfHsp90 yeast 2 inactive and HIF act 28.
`N#C/C(=C(/O)CN1CCN(c2ccccc2F)CC1)c1nc(-c2ccccc2)cs1` gave T cruzi inh inactive, Beta cell apopt inactive, CSC inhib inactive, SKKanGAS inh 55.3, PfHsp90 yeast 2 inactive and HIF act inactive.
COc1ccc(/C=C/c2n[nH]c(=O)c(C#N)c2C)cc1 was read as T cruzi inh inactive, Beta cell apopt inactive, CSC inhib inactive, SKKanGAS inh inactive, PfHsp90 yeast 2 inactive and HIF act inactive.
O=C(Oc1ccc(F)c(F)c1)c1ccc2c(=O)n3c(nc2c1)CCC3 was read as T cruzi inh inactive, Beta cell apopt inactive, CSC inhib inactive, SKKanGAS inh inactive, PfHsp90 yeast 2 inactive and HIF act inactive.
`Cc1ccc(Cl)cc1NC(=O)c1ccc(Cn2cc(Cl)cn2)cc1` gave T cruzi inh inactive, Beta cell apopt inactive, CSC inhib 100, SKKanGAS inh inactive, PfHsp90 yeast 2 inactive and HIF act inactive.
For Cc1ccc(Nc2nc(-c3ccncc3)cs2)cc1 the results were T cruzi inh 70, SKKanGAS inh inactive, PfHsp90 yeast 2 inactive and HIF act inactive.
Screening CCCCCCCC1CC(=O)C=C(C)C1C(=O)OCC (stereo not drawn) returned T cruzi inh inactive, Beta cell apopt inactive, CSC inhib inactive, SKKanGAS inh inactive and HIF act 81.
For COc1cc(NS(=O)(=O)c2ccc(NC(C)=O)cc2)nc(OC)n1 the results were T cruzi inh inactive, Beta cell apopt inactive, CSC inhib inactive, SKKanGAS inh inactive and HIF act inactive.
`CC(C)Cn1c(O)c(/C=C2\C=NN=C2c2ccccc2)sc1=S` gave T cruzi inh inactive, Beta cell apopt inactive, CSC inhib 90.5, SKKanGAS inh inactive, PfHsp90 yeast 2 inactive and HIF act inactive.
For C#CCOCCOCCOCCNc1nc(N2CCN(C(=O)CCCCCCCCCCNC(=O)[C@H](CCCCN)n3cc(C)nn3)CC2)nc(N2CCN(C(=O)CCCCCCCCCCNC(=O)[C@@H]([C@H](C)O)n3cc(C)nn3)CC2)n1 the results were Beta cell apopt inactive, CSC inhib inactive and PfHsp90 yeast 2 inactive.
`CCC1CSC(Nc2ccc(C(=O)/C=C/c3ccc(Br)cc3)cc2)=N1` (stereo not drawn) gave T cruzi inh inactive, Beta cell apopt inactive, CSC inhib 79, SKKanGAS inh inactive, PfHsp90 yeast 2 inactive and HIF act inactive.
`C#CCOCCOCCOCCNc1nc(N2CCN(C(=O)CCCCCCCCCCNC(=O)[C@H](CCCCN)n3cc(C)nn3)CC2)nc(N2CCN(C(=O)CCCCCCCCCCNC(=O)[C@H](CCCN=C(N)N)n3cc(C[C@@H](C)CC)nn3)CC2)n1` gave Beta cell apopt 100 and CSC inhib 168.
CC(C)N1C(=O)S/C(=C\c2ccc(-c3ccc(Cl)c(C(=O)O)c3)o2)C1=O was read as T cruzi inh inactive, CSC inhib inactive, SKKanGAS inh inactive, PfHsp90 yeast 2 inactive and HIF act inactive.
